Active and inactive are the calls of the source. The rule behind the calls is not given here.
How the values were obtained:
[1] = Toxicity in brine shrimp; type: organism-based; conditions: artemia salina, in vivo; read-out: LD50 (the source's name)
Summary of the method: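 Lethality test using brine shrimp (Artemia salina).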

K562 = experiment: Cytotoxicity against human K562 cells; type: functional, cell-based
HL-60 = experiment: Cytotoxicity against human HL60 cells; type: functional, cell-based
MDA-MB-231 = experiment: Cytotoxicity against human MDA-MB-231 cells; type: functional, cell-based
Bel-7402 = experiment: Cytotoxicity against human Bel7402 cells; type: functional, cell-based
Escherichia coli = experiment: Antibacterial activity against Escherichia coli by well diffusion method; type: functional, organism-based
Summary of the method: (§1)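 Agar well diffusion test run against E. coli and S. aureus, with chloromycetin as the positive control.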

Staphylococcus aureus = experiment: Antibacterial activity against Staphylococcus aureus by well diffusion method; type: functional, organism-based; summary of the method: as §1

SMILES	LC50 [1]	Activity (K562)	Activity (HL-60)	Activity (MDA-MB-231)	Activity (Bel-7402)	Activity (Escherichia coli)	Activity (Staphylococcus aureus)
CO[C@@H]1C(=O)Nc2ccc(CC=C(C)C)c(O)c2[C@@]1(O)c1ccccc1	4.5 µM	inactive	inactive	inactive	inactive	inactive	inactive
C=C(C)[C@H]1CC[C@](C)(/C=C/c2ccc3c(c2O)[C@@](O)(c2ccccc2)[C@H](OC)C(=O)N3)O1		inactive	inactive	inactive	inactive	inactive	inactive
O=C1Nc2ccccc2[C@@](O)(c2ccc(O)cc2)[C@@H]1O		inactive	inactive	inactive	inactive	inactive	inactive
CO[C@@H]1C(=O)Nc2ccc(/C=C/[C@]3(C)CCC(=O)[C@@H](C)C3)c(O)c2[C@@]1(O)c1ccccc1 [AFLAQUINOLONE A]	5.5 µM						
CO[C@@H]1C(=O)Nc2ccc(O)cc2[C@@]1(O)c1ccccc1		inactive	inactive	inactive	inactive	inactive	inactive
CO[C@@H]1C(=O)Nc2ccccc2[C@@]1(O)c1ccccc1		inactive	inactive	inactive	inactive	inactive	inactive
CO[C@@H]1C(=O)Nc2ccc(/C=C/[C@@]3(C)CC[C@H](C(C)(C)O)O3)c(O)c2[C@@]1(O)c1ccccc1	7.1 µM	inactive	inactive	inactive	inactive	inactive	inactive
